Laboratory results as given in ChEMBL document CHEMBL3817772, “Design, Synthesis, and Biological Evaluations of Hydroxypyridonecarboxylic Acids as Inhibitors of HIV Reverse Transcriptase Associated RNase H” (J Med Chem, 2016).

Legend:
[1] = Inhibition of HIV-1 RT-RNase H activity expressed in Escherichia coli JM109 using internal cleavage measuring HTS-1 as substrate by fluorescence-based assay; set-up: species or system Human immunodeficiency virus 1
Outline: (§1)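 RT RNase H cleavage of fluorescein/Dabcyl-labelled RNA/DNA duplexes, with substrate in excess over RT. HTS-1 probes internal cleavage, HTS-2 DNA 3'-end-directed cleavage, and HTS-3 (fluorescein RNA annealed to Dabcyl DNA) RNA 5'-end-directed cleavage.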

[2] = system: Human immunodeficiency virus 1; experiment: Inhibition of HIV-1 RT-RNase H domain expressed in Escherichia coli JM109 at 30 uM using HTS-1 as substrate preincubated with substrate for 10 mins followed by compound/MgCl2 addition incubated for 10 mins by fluorescence-based assay
Outline: (§2)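 Order-of-addition RNase H assay, HIV-1 RT in this format. Final conditions: 100 nM RT, 250 nM HTS-1 RNA/DNA duplex, 6 mM MgCl2, 30 µM inhibitor, 1% DMSO. RT is pre-incubated 10 min at 37 °C with the specified components. Missing components are then added and the reaction runs 10 min at 37 °C. Fluorescence signal is corrected against a DMSO-only control. Mean ± SD of two independent experiments.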

[3] = system: Human immunodeficiency virus 1; experiment: Inhibition of HIV-1 RT-RNase H domain expressed in Escherichia coli JM109 at 30 uM using HTS-1 as substrate preincubated with compound and MgCl2 for 10 mins followed by substrate addition incubated for 10 mins by fluorescence-based assay; outline: as §2
[4] = system: Human immunodeficiency virus 1; experiment: Inhibition of HIV-1 RT-RNase H domain expressed in Escherichia coli JM109 at 30 uM using HTS-1 as substrate preincubated for 10 mins followed by substrate/MgCl2 addition incubated for 10 mins by fluorescence-based assay; outline: as §2
[5] = system: Human immunodeficiency virus 1; experiment: Inhibition of HIV-1 RT-RNase H domain expressed in Escherichia coli JM109 at 30 uM using HTS-1 as substrate preincubated with substrate for 10 mins followed by compound/MgCl2 addition incubated for 2 mins by fluorescence-based assay
Outline: (§3)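 Excess-RT order-of-addition RNase H assay. RT is pre-incubated 10 min at 37 °C with inhibitor or with substrate. Remaining components are added and the reaction runs 2 min at 37 °C. Fluorescence is DMSO-control corrected. Mean ± SD of two independent experiments.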

[6] = system: Human immunodeficiency virus 1; experiment: Inhibition of HIV-1 RT-RNase H domain expressed in Escherichia coli JM109 at 30 uM using HTS-1 as substrate preincubated for 10 mins followed by substrate/MgCl2 addition incubated for 2 mins by fluorescence-based assay; outline: as §3
[7] = system: Human immunodeficiency virus 1; experiment: Inhibition of HIV-1 RT-RNase H domain expressed in Escherichia coli JM109 at 30 uM using HTS-1 as substrate preincubated with compound/substrate for 10 mins followed by MgCl2 addition incubated for 10 mins by fluorescence-based assay; outline: as §2
[8] = Inhibition of HIV-1 RT-RNase H activity expressed in Escherichia coli JM109 using DNA 3'-end directed cleavage measuring HTS-2 as substrate by fluorescence-based assay; set-up: species or system Human immunodeficiency virus 1; outline: as §1
[9] = target: Human immunodeficiency virus type 1 integrase (Human immunodeficiency virus 1, UniProt Q7ZJM1, C280S/F185K); experiment: Inhibition of full-length HIV-1 integrase F185K/C280S double mutant strand transfer activity expressed in Escherichia coli BL21(DE3) using oligo DNA as substrate preincubated for 10 mins followed by substrate addition incubated for 30 mins by plate reader analysis
[10] = target: Human immunodeficiency virus type 1 reverse transcriptase (Human immunodeficiency virus 1, UniProt Q72547); experiment: Inhibition of HIV-1 RT RNA-dependent DNA polymerase activity expressed in Escherichia coli JM109 using [3H]TTP/ poly(rA)-oligo(dT)16 as substrate incubated for 20 mins by liquid scintillation spectrometric analysis
Outline: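 RNA-dependent DNA polymerase reaction in 50 mM Tris-HCl pH 7.4 (37°C), 60 mM KCl, 5 mM MgCl2, with 10 µM [3H]-TTP and 40 nM poly(rA)-oligo(dT)16. Started with 10 nM RT, 20 min at 37°C. Quenched in ice-cold 10% TCA plus 20 mM sodium pyrophosphate, glass-fiber filtered, washed with TCA and ethanol. Incorporation counted by liquid scintillation.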

[11] = Inhibition of HIV-1 RT-RNase H activity expressed in Escherichia coli JM109 using RNA 5'-end directed cleavage measuring HTS-3 as substrate by fluorescence-based assay; set-up: species or system Human immunodeficiency virus 1; outline: as §1
[12] = Inhibition of HIV-1 RT-RNase H domain fragment expressed in Escherichia coli by fluorescence-based assay; set-up: species or system Human immunodeficiency virus 1
[13] = system: Human immunodeficiency virus 1; experiment: Antiviral activity against HIV-1 infected in human HeLa P4/R5 cells assessed as inhibition of virus replication pretreated for 16 hrs followed by infection measured after 48 hrs by fluorescence-based beta-galactosidase detection assay; assay type: functional, organism-based
Outline: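 P4R5 indicator cells (CD4, CXCR4, CCR5; HIV LTR-driven β-galactosidase reporter) seeded at 5×10^3 per well in DMEM/10% FBS with puromycin 0.5 µg/ml. Drug exposure 16 h, then HIV infection and a further 48 h. Infection read by fluorescence-based β-galactosidase detection. Triplicate data points; EC50 taken from dose-response.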

[14] = Cytotoxicity against human HeLa P4/R5 cells up to 25 uM; assay type: cell-based

Human immunodeficiency virus type 1 integrase, sequence (Q7ZJM1 entry or part of it C280S/F185K): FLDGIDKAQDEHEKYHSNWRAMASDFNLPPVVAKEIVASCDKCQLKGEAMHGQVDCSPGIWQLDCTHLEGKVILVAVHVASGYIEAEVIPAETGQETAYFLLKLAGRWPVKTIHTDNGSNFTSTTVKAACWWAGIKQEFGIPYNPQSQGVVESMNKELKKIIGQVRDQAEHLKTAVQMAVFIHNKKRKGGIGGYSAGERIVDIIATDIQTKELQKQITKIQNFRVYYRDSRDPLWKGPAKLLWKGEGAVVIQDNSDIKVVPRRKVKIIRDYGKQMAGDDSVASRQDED

Row | SMILES | IC50 [1] [µM] | inhibition [2] [%] | inhibition [3] [%] | inhibition [4] [%] | inhibition [5] [%] | inhibition [6] [%] | inhibition [7] [%] | IC50 [8] [µM] | IC50 [9] [µM] | IC50 [10] [µM] | IC50 [11] [µM] | IC50 [12] [µM] | inhibition [13] | EC50 ([13]; Human immunodeficiency virus 1, P4/R5) [µM] | CC50 [14] [µM]
1 | O=C(O)c1cn(Cc2ccc(-c3cnc4ccccc4c3)cc2)cc(O)c1=O | 0.9 | 50 | 68 | 95 | 74 | 91 | 66 |  |  |  |  |  |  |  | 
2 | CCOC(=O)c1cn(Cc2ccc(F)cc2)cc(O)c1=O | > 25 |  |  |  |  |  |  | > 25 | > 100 | > 25 | > 25 | > 25 |  |  | 
3 | NCc1ccc(-c2ccc(Cn3cc(O)c(=O)c(C(=O)O)c3)cc2)cc1 |  |  |  |  |  |  |  | 4.4 | 7.79 | 3.2 | 3.9 | 4.4 |  |  | 
4 | O=C(O)c1cn(Cc2ccc(-c3cccnc3)cc2)cc(O)c1=O |  |  |  |  |  |  |  |  |  | > 25 |  |  |  |  | 
5 | O=C(O)c1cn(Cc2ccc(F)c(Cl)c2)cc(O)c1=O | 18 |  |  |  |  |  |  | > 25 | 44.5 | > 25 | > 25 | 9.8 |  |  | 
6 | O=C(O)c1cn(Cc2cccc(C(F)(F)F)c2)cc(O)c1=O |  |  |  |  |  |  |  | > 25 |  | > 25 | > 25 |  |  |  | 
7 | O=C(O)c1cn(Cc2ccc(Cl)cc2Cl)cc(O)c1=O | 12 |  |  |  |  |  |  | > 25 | 25 | > 25 | > 25 | 4.2 |  |  | 
8 | CS(=O)(=O)c1ccc(Cn2cc(O)c(=O)c(C(=O)O)c2)cc1 | > 25 |  |  |  |  |  |  | > 25 | > 100 | > 25 | > 25 | 25 |  |  | 
9 | Cc1cc(Cn2cc(O)c(=O)c(C(=O)O)c2)ccc1F | 17 |  |  |  |  |  |  | > 25 | > 100 | > 25 | > 25 | 9.8 |  |  | 
10 | NS(=O)(=O)c1ccc(-c2ccc(Cn3cc(O)c(=O)c(C(=O)O)c3)cc2)cc1 | 0.65 | 14 | 79 | 97 | 80 | 92 | 68 | 1.5 | > 100 | 1.2 | 1 | 1.3 |  |  | 
11 | COc1ccc(Cn2cc(O)c(=O)c(C(=O)O)c2)cc1 |  | 21 | 52 | 69 | 58 | 70 | 27 |  |  | > 25 |  |  |  |  | 
12 | O=C(O)c1cn(Cc2ccc(F)cc2)cc(O)c1=O | 17 |  |  |  |  |  |  | > 25 | 35 | > 25 | > 25 | 7.8 |  |  | 
13 | O=C(O)c1cn(CC2(c3ccccc3)CCCC2)cc(O)c1=O | 1.5 | 18 | 84 | 75 | 15 | 42 | 38 | 5.1 | 14 | 1.8 | 4.9 | 8.2 |  |  | 
14 | CC(c1ccc(F)cc1)n1cc(O)c(=O)c(C(=O)O)c1 (centres undefined) | 16 |  |  |  |  |  |  | > 25 | 34 | > 25 | > 25 | 5.3 |  |  | 
15 | O=C(O)c1cn(Cc2ccc(Cl)cc2)cc(O)c1=O |  |  |  |  |  |  |  | > 25 |  | > 25 | > 25 |  |  |  | 
16 | O=C(O)c1cn(Cc2ccncc2)cc(O)c1=O | > 25 |  |  |  |  |  |  | > 25 | > 100 | > 25 | > 25 | > 25 |  |  | 
17 | CC(c1cccc2ccccc12)n1cc(O)c(=O)c(C(=O)O)c1 (centres undefined) | 7 |  |  |  |  |  |  | > 25 | 2.26 | 19 | 13 | 3.7 |  |  | 
18 | O=C(O)c1cn(Cc2ccc(Br)cc2)cc(O)c1=O | > 25 |  |  |  |  |  |  | > 25 | > 100 | > 25 | > 25 | > 25 |  |  | 
19 | O=C(O)c1cn(Cc2ccc(Cl)c(Cl)c2)cc(O)c1=O | 14 |  |  |  |  |  |  | > 25 | 36 | > 25 | > 25 | 4.7 |  |  | 
20 | O=C(O)c1cn(Cc2cccc3ccccc23)cc(O)c1=O |  | 28 | 51 | 58 | 61 | 82 | 35 |  |  |  |  |  | Dose-dependent effect | 10 | > 25
21 | O=C(O)c1c[nH]cc(O)c1=O | > 25 |  |  |  |  |  |  | > 25 | > 100 | > 25 | > 25 | 22 |  |  | 
22 | NC(=O)c1cn(Cc2ccc(F)cc2)cc(O)c1=O | 12 |  |  |  |  |  |  | > 25 | 32 | > 25 | > 25 | 6.8 |  |  | 
23 | O=C(O)c1ccc(Cn2cc(O)c(=O)c(C(=O)O)c2)cc1 | > 25 |  |  |  |  |  |  | > 25 | > 100 | > 25 | > 25 | 14 |  |  | 
24 | O=C(O)c1cn(-c2ccccc2)cc(O)c1=O | > 25 |  |  |  |  |  |  | > 25 | 37 | > 25 | > 25 | > 25 |  |  | 
25 | O=C(O)c1cn(Cc2ccccc2)cc(O)c1=O | > 25 |  |  |  |  |  |  | > 25 | 35 | > 25 | > 25 | 11 |  |  | 
26 | O=C(O)c1cn(Cc2ccccc2-c2ccccc2)cc(O)c1=O | 7.7 |  |  |  |  |  |  | 25 | 17 | > 25 | > 25 | 5.1 |  |  | 
27 | O=C(O)c1cn(Cc2ccc(F)cc2F)cc(O)c1=O | 13 |  |  |  |  |  |  | > 25 | > 100 | > 25 | > 25 | 6.8 |  |  | 
28 | O=C(O)c1cn(Cc2ccc(-c3ccccc3)cc2)cc(O)c1=O | 2.5 | 21 | 36 | 68 | 59 | 78 | 37 | 2.8 | 22 | 2.2 | 2.9 | 1.8 |  |  | 
